TRPC4 block: TRPC4 (mouse) channel inhibition; AID 2247; 300,000 tested, 0.39% active; B-score at 10 µM; HEK293 TRPC4beta/mu-opioid, DAMGO-evoked Fluo4 calcium flux; active compounds read low; Q9QUQ5;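 active = B-score over 3 SD under the library average, no early fluorescence shift, positive overall ratio signal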
Target sequence (Q9QUQ5 whole entry, looked up): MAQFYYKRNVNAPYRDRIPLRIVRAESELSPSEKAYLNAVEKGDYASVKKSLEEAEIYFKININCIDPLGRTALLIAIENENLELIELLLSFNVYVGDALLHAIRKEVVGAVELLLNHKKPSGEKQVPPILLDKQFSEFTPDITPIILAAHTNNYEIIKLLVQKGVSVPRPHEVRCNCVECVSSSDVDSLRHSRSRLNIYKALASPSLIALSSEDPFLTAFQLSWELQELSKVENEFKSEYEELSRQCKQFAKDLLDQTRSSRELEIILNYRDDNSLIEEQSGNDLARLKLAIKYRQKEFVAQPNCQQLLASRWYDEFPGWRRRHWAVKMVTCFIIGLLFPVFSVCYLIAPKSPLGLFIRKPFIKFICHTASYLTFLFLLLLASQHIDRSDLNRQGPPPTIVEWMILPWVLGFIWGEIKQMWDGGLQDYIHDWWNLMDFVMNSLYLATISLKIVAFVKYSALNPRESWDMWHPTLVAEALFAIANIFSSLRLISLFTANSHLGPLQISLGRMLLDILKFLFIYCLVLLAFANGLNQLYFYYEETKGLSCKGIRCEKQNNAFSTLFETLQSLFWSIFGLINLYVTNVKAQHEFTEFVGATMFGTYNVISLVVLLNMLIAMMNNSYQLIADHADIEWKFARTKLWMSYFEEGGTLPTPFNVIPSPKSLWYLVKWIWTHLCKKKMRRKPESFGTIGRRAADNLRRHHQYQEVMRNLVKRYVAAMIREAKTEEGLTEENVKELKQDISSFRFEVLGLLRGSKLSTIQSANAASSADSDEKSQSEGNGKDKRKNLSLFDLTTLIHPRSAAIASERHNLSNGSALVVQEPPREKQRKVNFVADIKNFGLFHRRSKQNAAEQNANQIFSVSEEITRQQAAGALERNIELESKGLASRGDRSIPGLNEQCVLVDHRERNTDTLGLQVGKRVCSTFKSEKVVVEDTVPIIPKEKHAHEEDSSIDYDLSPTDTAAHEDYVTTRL
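Assay system – HEK293 line stably carrying TRPC4beta and mu-opioid receptor · Doses – single dose · Detection – Fluo4 calcium-dye fluorescence, kinetic read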
TRPC6 act: mouse TRPC6 channel activation. 310,000 tested, 0.13% active. Q61143. HEK293-TRPC6 membrane potential dye fluorescence; active compounds read high. B-score at 10 µM;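 active = B-score of the integrated fluorescence ratio above library mean plus 3 SD, and starting fluorescence ratio within library mean plus 5 SD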;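 also: higher score means more depolarization so channel activation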
TRPC4 agonist: activators of mouse TRPC4 channel. 310,000 tested, 0.49% active. B-score at 10 µM. Q9QUQ5. HEK293 TRPC4beta/mu-opioid, Fluo4 calcium fluorescence; active compounds read high;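 active = B-score above 5 SD of library B-scores, and initial fluorescence ratio not above library mean plus 5 SD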;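 also: positive B-score marks a calcium rise read as TRPC4 activation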
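Incubation: 45 min room-temperature Fluo4 loading, 110 s read / System: HEK293 cells stably co-expressing mouse TRPC4beta and mu-opioid receptor / Signal: Fluo4 fluorescence, kinetic / Control set: buffer (low) and maximal DAMGO (high) / Measure: integrated baseline-normalised fluorescence ratio, converted to per-well B score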
TRPC4 PAM: allosterically enhances the mouse TRPC4 cation channel. Q9QUQ5. HEK293 TRPC4beta/mu-opioid, DAMGO EC20, Fluo-4 Ca2+ flux; active compounds read high. B-score at 10 µM. 310,000 tested, 0.42% active. AID 2227;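 active = B-score of calcium response area above 5 SD of library B-scores, with initial fluorescence ratio within 5 SD of library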;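 also: B-score of integrated fluorescence ratio over time as area under calcium response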
TRPC6 inh: blocks the mouse TRPC6 cation channel; HEK293-TRPC6, membrane potential dye, ACh-evoked depolarization; active compounds read low; B-score at 10 µM; AID 2553; Q61143; 310,000 tested, 1.1% active;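 active = B-score under library mean minus 3 SD, initial fluorescence not abnormally high, positive integrated signal ratio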;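 also: B-score derived from integrated fluorescence ratio over the kinetic read; more negative B-score means stronger inhibition of depolarization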
TRPC4 spec 2: second selectivity test of TRPC6 inhibitors: effect on mouse TRPC4; shares compounds with TRPC6 inh; HEK293 TRPC4/MOR, membrane potential dye fluorescence; channel activated by saturating DAMGO dose; inhibition, % at 10 µM; 920 tested, 42% active; AID 2776;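 active = compounds whose fluorescence signal differed from control wells by over 3 SD, either direction, in both duplicate plates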
TRPC4 spec: tests whether TRPC6 inhibitors also affect mouse TRPC4 | shares compounds with TRPC6 inh | HEK293 TRPC4/mu-opioid, membrane potential fluorescence | activity change, negative = inhibition, % at 10 µM | 920 tested, 61% active | AID 2777;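 active = rise or fall in signal beyond 3 SD of buffer-only wells in both replicate plates, either sign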;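 also: integrated kinetic ratio of fluorescence range over baseline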
HEK293 MPD ctr 2-1: second check of TRPC6 inhibitor effects in parental HEK293 cells | shares compounds with TRPC6 inh | signal change vs control, % at 10 µM | AID 2779 | 920 tested, 31% active | parental HEK293 membrane potential dye fluorescence; maximal acetylcholine challenge after compound addition;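 active = membrane potential signal moving either way by over 3 SD of the maximum-effect control, in both duplicate plates, meaning non-specific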
HEK293 MPD ctr-1: parental HEK293 nonspecific activity of TRPC6 inhibitors. shares compounds with TRPC6 inh. parental HEK293 membrane potential dye fluorescence. membrane potential signal change, % at 10 µM. 920 tested, 60% active. AID 2780;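 active = membrane potential signal shifting up or down by more than 3 SD of buffer-only wells, on both duplicate plates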
HEK293 MPD ctr-2: checks TRPC6 modulator effects in parental HEK293 cells; shares compounds with TRPC6 inh; membrane potential signal change, % at 10 µM; 2,400 tested, 51% active; AID 488924; membrane potential dye fluorescence;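 active = membrane potential signal moves up or down beyond 5 SD from buffer-only wells, on both duplicate plates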
HEK293 MPD ctr 2-2: second counter-screen for TRPC6 modulators: effect in parental HEK293 cells; shares compounds with TRPC6 inh; membrane potential dye fluorescence; after compound, maximal acetylcholine stimulation; inhibition, % at 10 µM; 2,400 tested, 14% active;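 active = membrane potential signal drops by more than 5 SD from the mean control signal, in both duplicate plates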;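 also: plate controls were acetylcholine ECmax control wells for no effect and buffer only wells for full effect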
TRPC4/MOR mod: mouse TRPC4 off-target activity of TRPC6 modulators. shares compounds with TRPC6 inh. percent change from control (negative = decrease, positive = increase), % at 10 µM. 2,400 tested, 69% active. HEK293 TRPC4/mu-opioid, membrane potential fluorescence;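 active = membrane potential signal moved up or down beyond 5 SD of buffer control wells, in both duplicate plates, actives on both sides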;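 also: plate controls were assay buffer wells for no effect and DAMGO maximal-effect wells for full effect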
TRPC4/MOR inh 2: second check of whether TRPC6 modulators also affect mouse TRPC4 | 2,400 tested, 55% active | inhibition, % at 10 µM | shares compounds with TRPC6 inh | HEK293 TRPC4/mu-opioid, membrane potential dye fluorescence; stimulated with maximal-effect DAMGO | AID 488928;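 active = drop in membrane potential signal beyond 5 SD of the control wells in both duplicate plates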;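 also: TRPC4 counter screen for TRPC6 hits run under conditions tuned for TRPC6 not TRPC4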
TRPC6 inh conf: mouse TRPC6 inhibitor confirmation; inhibition, % at 10 µM; shares compounds with TRPC6 inh; HEK293-TRPC6, membrane potential dye, ACh-evoked depolarization; 3,300 tested, 43% active;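 active = fluorescence ratio falls more than 5 SD below the full-stimulation control mean, in both duplicate runs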;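 also: integrated fluorescence ratio of peak minus minimum over baseline after agonist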
TRPC6 act conf: mouse TRPC6 activator confirmation; shares compounds with TRPC6 inh; HEK293-TRPC6 membrane potential dye fluorescence, FDSS; activation, % at 10 µM; 2,800 tested, 11% active; AID 488961;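 active = ratio signal rise beyond 5 SD above unstimulated control wells' mean, seen in both duplicate runs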;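 also: plate controls were buffer EC0 wells for no effect and acetylcholine ECmax response for full effect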
* = called active by the depositor. The list is not random: actives were taken first. Their share in the collection is about 2.3%.

O=C(NC(Nc1ncc(S(=O)(=O)c2ccc([N+](=O)[O-])cc2)s1)(C(F)(F)F)C(F)(F)F)c1ccc(Cl)cc1 was read as TRPC4 block inactive, TRPC6 act inactive, TRPC4 agonist inactive, TRPC4 PAM inactive, TRPC6 inh -8.16*, TRPC4 spec 2 65.0%*, TRPC4 spec 9.8%*, HEK293 MPD ctr 2-1 inactive, HEK293 MPD ctr-1 5.0%*, TRPC6 inh conf 67.6%* and TRPC6 act conf inactive.
`CC1=C(C(=O)N2CCOCC2)C(c2ccccc2F)NC(=O)N1` (stereo not drawn) gave TRPC4 block inactive, TRPC6 act inactive, TRPC4 agonist inactive, TRPC4 PAM inactive and TRPC6 inh inactive.
Screening CCCCCC(=O)NC(=S)Nc1ccc2oc(=O)ccc2c1 returned TRPC4 block inactive, TRPC6 act inactive, TRPC4 agonist inactive, TRPC4 PAM inactive, TRPC6 inh -6.37*, HEK293 MPD ctr-2 inactive, HEK293 MPD ctr 2-2 inactive, TRPC4/MOR mod -14.0%*, TRPC4/MOR inh 2 inactive, TRPC6 inh conf inactive and TRPC6 act conf inactive.
Screening CCN(C(=O)Cc1c(C(=O)O)n(C)c2ccccc12)c1cccc(C)c1 returned TRPC4 block inactive, TRPC6 act inactive, TRPC4 agonist inactive, TRPC4 PAM inactive and TRPC6 inh inactive.
Screening Cc1cc(N2CCN(C(=O)Nc3ccccc3C#N)CC2)c2ccccc2n1 returned TRPC4 block inactive, TRPC6 act inactive, TRPC4 agonist inactive, TRPC4 PAM inactive, TRPC6 inh -6.66*, HEK293 MPD ctr-2 -229.5%*, HEK293 MPD ctr 2-2 inactive, TRPC4/MOR mod -39.5%*, TRPC4/MOR inh 2 44.5%*, TRPC6 inh conf 42.0%* and TRPC6 act conf inactive.
For COc1ccc(-c2cc(=O)c3ccccc3o2)cc1 the results were TRPC4 block inactive, TRPC6 act inactive, TRPC4 agonist inactive, TRPC4 PAM inactive and TRPC6 inh inactive.
CCC(C)[C@H](NC(=O)NCc1ccco1)C(=O)OC (stereo partly drawn) was read as TRPC4 block inactive, TRPC6 act inactive, TRPC4 agonist inactive, TRPC4 PAM inactive and TRPC6 inh inactive.
`Clc1ccc2c(NCc3ccccc3)ccnc2c1` gave TRPC4 block inactive, TRPC6 act inactive, TRPC4 agonist inactive, TRPC4 PAM inactive, TRPC6 inh -5.49*, HEK293 MPD ctr-2 -98.5%*, HEK293 MPD ctr 2-2 inactive, TRPC4/MOR mod -23.0%*, TRPC4/MOR inh 2 77.5%*, TRPC6 inh conf 37.5%* and TRPC6 act conf inactive.
Screening Cc1cccnc1NCC(O)COc1ccccc1 (stereo not drawn) returned TRPC4 block inactive, TRPC6 act inactive, TRPC4 agonist inactive, TRPC4 PAM inactive, TRPC6 inh -6.48*, HEK293 MPD ctr-2 inactive, HEK293 MPD ctr 2-2 inactive, TRPC4/MOR mod inactive, TRPC4/MOR inh 2 inactive, TRPC6 inh conf inactive and TRPC6 act conf inactive.
`O=C(N/N=C/c1cccc([N+](=O)[O-])c1)c1cc[n+](CCO)cc1` gave TRPC4 block inactive, TRPC6 act inactive, TRPC4 agonist inactive, TRPC4 PAM inactive, TRPC6 inh -5.67*, HEK293 MPD ctr-2 -88.0%*, HEK293 MPD ctr 2-2 inactive, TRPC4/MOR mod -22.0%*, TRPC4/MOR inh 2 inactive, TRPC6 inh conf inactive and TRPC6 act conf inactive.
For CC1=C(C(=O)OC(C)C)C(c2cccc([N+](=O)[O-])c2)n2c(cc(=O)[nH]c2=S)N1 (stereo not drawn) the results were TRPC4 block inactive, TRPC6 act inactive, TRPC4 agonist inactive, TRPC4 PAM inactive and TRPC6 inh inactive.
Screening CCOC(=O)c1cc2[nH]c3ccccc3c2[n+](-c2ccc([N+](=O)[O-])cc2)c1N returned TRPC4 block inactive, TRPC6 act inactive, TRPC4 agonist inactive, TRPC4 PAM inactive and TRPC6 inh inactive.
For COc1ccc(N2CCN(C(=O)CN(Cc3ccc(Cl)cc3)S(C)(=O)=O)CC2)cc1 the results were TRPC4 block inactive, TRPC6 act inactive, TRPC4 agonist inactive, TRPC4 PAM inactive and TRPC6 inh inactive.
For NCCCCCc1nnc(SCc2ccccc2Cl)o1 the results were TRPC4 block inactive, TRPC6 act inactive, TRPC4 agonist inactive, TRPC4 PAM inactive, TRPC6 inh -6.44*, HEK293 MPD ctr-2 inactive, HEK293 MPD ctr 2-2 inactive, TRPC4/MOR mod 15.5%*, TRPC4/MOR inh 2 inactive and TRPC6 inh conf inactive.
Screening COc1cc(/C=C/C(=O)CC(=O)/C=C/c2ccc(O)c(OC)c2)ccc1O returned TRPC4 block inactive, TRPC6 act 75.4*, TRPC4 agonist 84*, TRPC4 PAM inactive, TRPC6 inh inactive, HEK293 MPD ctr-2 active, HEK293 MPD ctr 2-2 inactive, TRPC4/MOR mod 380.0%*, TRPC4/MOR inh 2 inactive, TRPC6 inh conf inactive and TRPC6 act conf 524.0%*.
`CC(C)(C)c1ccc(C2=CSC3=NCCN23)cc1` gave TRPC4 block inactive, TRPC6 act inactive, TRPC4 agonist inactive, TRPC4 PAM inactive and TRPC6 inh inactive.
